This note sets out measurements from PubChem BioAssay AID1424 (The Scripps Research Institute Molecular Screening Center, 2008).

Out of some 220,000 compounds screened, about 390 (0.18%) were called active. Shown is part of a subset that was picked to be rich in actives. Values without a mark were called inactive.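 Rule for the calls: active = activation above its plate's cutoff, the mean activation of test wells on that plate plus 3 SD (cut at about 19% in these data); inactive = the rest.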 Residues, ends and D or L forms follow the SMILES beside them. *: point of attachment. OPac = O=C(CO*)c1ccccc1; Bz = O=C(c1ccccc1)*

The test system of this assay is transient receptor potential cation channel N1 (TRPN1/NompC), Danio rerio. Kind of assay: TRPN1 activation via calcium influx – cell-based, HEK293, calcium fluorescence, zebrafish, primary screen (AID 1424).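 Note: 0% = DMSO alone and 100% = 87 µM carbachol.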 The settings on record: HEK293 zebrafish TRPN1-YFP, Fluo-8 calcium fluorescence; at 3 µM; stronger effect = higher value; 100% = response to 87 µM carbachol. Summed up: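 Assay system: Zebrafish TRPN1-YFP in HEK293 cells | Incubation: Dye loading 1 h at 37 °C, then 30 min room temperature | Measured by: Kinetic Fluo-8 fluorescence, ex 470-495, em 515-575 nm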
As for `NC(=O)c1ccc(NC(=O)COC(=O)c2c3c(nc4ccccc24)/C(=C\c2ccc4c(c2)OCO4)CCC3)cc1`, the activation was 41.6% (active). For `CCN(Cc1ccccc1)S(=O)(=O)c1cc(C(=O)O)ccc1OC`, the activation is -2.45%. Turning to `COCCN(Cc1cc2cc3c(cc2nc1Cl)OCO3)C(=O)c1cccc(C)c1`, the activation was 0.19%. Take `COc1cc(/C=N\Nc2nc(-c3cccs3)c(NC(C)=O)s2)ccc1O`: the activation is 0.7%.

With `Cc1ccc(C2C(C#N)C(C#N)N3CCCN23)cc1` (stereo not drawn), the activation is -0.02%. With `CC(C)(C)NC(=O)CN1CCC(NC(=O)C23CC4CC(CC(C4)C2)C3)CC1`, the activation is 2.37%.

As to `CCOC(=O)CC1C(=O)NCCN1c1nc2c(C)cccn2c(=O)c1/C=C1\SC(=S)N(C(C)CC)C1=O` (stereo not drawn), the activation is 23.3% (active). To `CC(=O)Nc1ccc(CN2CCN(Cc3ccc(F)c(F)c3)C(CCO)C2)cc1` (stereo not drawn) belongs 2.06%; to `O=C(O)CCC(=O)Nc1nc2ccc([N+](=O)[O-])cc2s1`, -0.08%; to `CN(C)CCCN(Cc1cc2cc3c(cc2[nH]c1=O)OCCO3)C(=O)NC1CCCCC1`, 1.71%. To `O=C(CNC(=O)c1ccccc1)NCC(=O)OCC(=O)c1ccccc1` (Bz-Gly-Gly-OPac) belongs 1.5%. Take `O=C(Nc1nncs1)c1ccccc1NS(=O)(=O)c1cccs1`: the activation was -0.5%. Regarding `CCOc1ccc(-n2c(O)c(/C=N/c3ccnn3Cc3ccncc3)c3ccccc3c2=O)cc1`, the activation was 0.39%. With `Cn1nnnc1-c1cc(Cl)cc(Cl)c1`, the activation is -0.59%. On to `O=C(CCNC(=O)Cn1ccc2ccccc2c1=O)NCCC1=CCCCC1`, for which the activation was -0.5%. With `COc1ccc(NC(=S)N2N=CCC2c2ccccc2)cc1` (stereo not drawn), the activation was 0.6%.

With `O=C(COC(=O)c1ccco1)NCc1ccc(Cl)cc1`, the activation was 0.49%. With `CCc1nc2ccccc2c(C(=O)NCc2ccc(OC)cc2)c1C` the figure was -0.1%; with `Cc1ccc(S(=O)(=O)N2CCOCC2)cc1NC(=O)CSc1nnc(N)s1`, 0.64%; with `CSc1cccc(NC(=S)N(Cc2ccccc2)Cc2ccccn2)c1`, -0.2%.

As to `COc1cc(/C=C(\C#N)c2nc3c(s2)CC(C)CC3)ccc1O` (stereo not drawn), the activation was 9.23%.

With `O=C(Cc1ncc(C(F)(F)F)cc1Cl)Nc1cccc(Br)c1`, the activation was 0.3%. As for `O=C(O)CCn1c(SCc2cc(=O)n3ccccc3n2)nc2ccsc2c1=O`, the activation is 0.55%. Take `Cc1cc(C)c(S(=O)(=O)N2CCOCC2)cc1C`: the activation is -0.54%. With `O=S(=O)(/N=C(/Nc1ccccc1)c1ccccc1)c1cccs1`, the activation was -0.34%.

As to `CCC(C(=O)Nc1ccc(C(C)C)cc1)c1ccccc1` (stereo not drawn), the activation was 29% (active). For the compound `CN1CCN(c2cc3c(cc2F)c(=O)c(C(=O)O)cn3CCF)CC1`, the activation is 1.93%. To `O=C(O)c1cccc(N2C(=O)Nc3ccccc3N2O)c1` belongs -0.51%.
